Consider 26 molecules from ChEMBL document CHEMBL1132311, “Design and synthesis of isoxazoline derivatives as factor Xa inhibitors. 1” (J Med Chem, 1999).

As usually defined, the pKi is the negative decadic logarithm of the Ki, by convention in mol/L. Higher therefore signals a low Ki.

The structures appear in SMILES notation. pKi: −log10 of the molar value.

One experiment concerns the target Coagulation factor X (Homo sapiens, UniProt P00742). In words: Binding affinity to purified human coagulation factor Xa (FXa).
The next experiment concerns the target Prothrombin (Homo sapiens, UniProt P00734). In words: The binding affinity towards thrombin obtained from human purified enzymes.
For experiment [1], the target named is T1, Serine protease 1 (Homo sapiens, UniProt P07477). In words: The binding affinity was measured towards human purified trypsin. The essentials:
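Human purified enzymes, microtiter format; 0.1 M sodium phosphate, 0.2 M NaCl, 0.5% PEG 6000, pH 7.0. Compound at 10 to 0.00316 µM (eight half-log steps). Absorbance at 405 nm read for 30 min; rates vs uninhibited controls give % activity, Ki calculated from substrate concentration and Km. Duplicate runs with the same internal standards.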

The species named for the next experiment is Oryctolagus cuniculus. In words: The ID50 value was the 50% inhibition of thrombus formation was measured on rabbits. In kind it is functional. The gist of the method: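 New Zealand rabbits (2-4 kg) under ketamine (50 mg/kg im) plus xylazine (10 mg/kg im). Femoral artery-vein shunt containing silk thread. Compound or saline vehicle given as continuous iv infusion via jugular vein, starting 1 h before shunt flow and continuing throughout (100 min).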

In experiment [2] the target is T1, Serine protease 1. The experiment can be described thus: The binding affinity was measured on trypsin obtained from Human purified enzymes. The gist of the method:
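Inhibition constant against human purified trypsin, in 0.1 M sodium phosphate with 0.2 M NaCl and 0.5% PEG 6000, pH 7.0. Eight inhibitor levels were run, 10 down to 0.00316 µM. Absorbance was read at 405 nm for 30 min. Ki was derived from % activity relative to uninhibited rates using Km and substrate concentration. Duplicate runs alongside internal standards.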

Coagulation factor X, sequence (P00742 41-179 limits assumed): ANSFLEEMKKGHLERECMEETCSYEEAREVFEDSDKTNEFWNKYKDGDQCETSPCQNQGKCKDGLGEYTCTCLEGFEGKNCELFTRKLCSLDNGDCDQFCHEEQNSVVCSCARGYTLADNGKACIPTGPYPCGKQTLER
Coagulation factor X, sequence (P00742 235-488 limits assumed): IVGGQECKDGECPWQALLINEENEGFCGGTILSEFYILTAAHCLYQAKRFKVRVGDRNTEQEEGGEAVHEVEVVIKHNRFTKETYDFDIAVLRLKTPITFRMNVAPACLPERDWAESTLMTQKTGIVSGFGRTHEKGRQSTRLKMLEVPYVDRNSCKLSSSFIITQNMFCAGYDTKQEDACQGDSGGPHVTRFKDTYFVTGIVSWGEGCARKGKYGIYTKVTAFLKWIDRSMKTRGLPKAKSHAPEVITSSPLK
T1 sequence (P07477 whole entry): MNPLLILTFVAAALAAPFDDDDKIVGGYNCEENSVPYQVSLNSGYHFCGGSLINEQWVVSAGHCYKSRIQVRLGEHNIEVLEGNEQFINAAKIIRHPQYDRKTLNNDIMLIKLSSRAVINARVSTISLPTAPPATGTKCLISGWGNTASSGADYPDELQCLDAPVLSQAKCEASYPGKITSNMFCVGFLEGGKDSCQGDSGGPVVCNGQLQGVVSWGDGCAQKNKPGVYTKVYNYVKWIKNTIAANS

As for `COC(=O)CC1(C(=O)Nc2ccc(-c3cccc(C)c3)cc2)CC(c2cccc(C(=N)N)c2)=NO1` (stereo not given), the pKi is 6.62 on Coagulation factor X and 5.68 at Prothrombin.
On to `COC(=O)CC1(C(=O)Nc2ccc(-c3cccc(OC)c3)cc2)CC(c2cccc(C(=N)N)c2)=NO1` (stereo not given), for which the pKi at Coagulation factor X was 6.70; on Serine protease 1 [1] it was 6.41; at Prothrombin, 5.57.
For the molecule `COC(=O)CC1(C(=O)Nc2ccc(-c3ccccc3C(F)(F)F)cc2)CC(c2cccc(C(=N)N)c2)=NO1` (stereo not given), the pKi at Coagulation factor X was 7.55; on Serine protease 1 [1] it was 6.64; at Prothrombin, 5.85.
As for `COC(=O)CC1(C(=O)Nc2ccc(-c3ccccc3S(N)(=O)=O)nc2)CC(c2cccc(C(=N)N)c2)=NO1` (stereo not given), the pKi is 7.72 at Coagulation factor X, 6.74 at Serine protease 1 [1] and 4.97 at Prothrombin.
For `COC(=O)CC1(C(=O)Nc2ccc(-c3ccccc3OC)cc2)CC(c2cccc(C(=N)N)c2)=NO1` (stereo not given) the same measures were 7.21, 6.51 and 5.55.
On to `COC(=O)CC1(C(=O)Nc2ccc(-c3ccccc3S(N)(=O)=O)cc2C)CC(c2cccc(C(=N)N)c2)=NO1` (stereo not given), for which the pKi on Coagulation factor X was 8.06; at Serine protease 1 [1] it was 6.52; at Prothrombin, 5.51.
In the case of `COC(=O)CC1(C(=O)Nc2ccc(-c3ccccc3C(=O)OC)cc2)CC(c2cccc(C(=N)N)c2)=NO1` (stereo not given), the pKi at Coagulation factor X is 7.28; at Serine protease 1 [1], 6.52; at Prothrombin, 5.68.
`COC(=O)CC1(C(=O)Nc2ccc(-c3ccccc3S(N)(=O)=O)cc2F)CC(c2cccc(C(=N)N)c2)=NO1` (stereo not given): the values for the pKi on Coagulation factor X, at Serine protease 1 [1] and at Prothrombin were 8.38, 6.92 and 5.42, respectively.
Take `COC(=O)CC1(C(=O)Nc2ccc(-c3cccc(S(N)(=O)=O)c3)cc2)CC(c2cccc(C(=N)N)c2)=NO1` (stereo not given): the pKi on Coagulation factor X was 7.17; at Serine protease 1 [1], 6.47; at Prothrombin it was 5.51.
In the case of `COC(=O)CC1(C(=O)Nc2ccc(-c3ccccc3S(C)(=O)=O)cc2)CC(c2cccc(C(=N)N)c2)=NO1` (stereo not given), the pKi at Coagulation factor X was 8.38; on Serine protease 1 [1], 7.00; on Prothrombin, 6.22.
`COC(=O)CC1(C(=O)Nc2ccc(-c3ccccc3)cc2)CC(c2cccc(C(=N)N)c2)=NO1` (stereo not given): the negative-log Ki (pKi) at Coagulation factor X was 6.66; on Serine protease 1 [1], 6.33; at Prothrombin, 5.46.
As to `COC(=O)CC1(C(=O)Nc2ccc(-c3ccccc3C)cc2)CC(c2cccc(C(=N)N)c2)=NO1` (stereo not given), the results for the pKi at Coagulation factor X, at Serine protease 1 [1] and on Prothrombin were 6.68, 6.41 and 5.74, respectively.
As to `COC(=O)CC1(C(=O)Nc2ccc(-c3ccccc3SC)cc2)CC(c2cccc(C(=N)N)c2)=NO1` (stereo not given), the pKi on Coagulation factor X was 7.18; at Serine protease 1 [1] it was 6.59; on Prothrombin, 5.92.
For `COC(=O)CC1(C(=O)Nc2ccc(-c3cccc(C(F)(F)F)c3)cc2)CC(c2cccc(C(=N)N)c2)=NO1` (stereo not given), the pKi on Coagulation factor X was 6.62; at Serine protease 1 [1], 6.24; on Prothrombin, 5.92.
In the experiment filed under Oryctolagus cuniculus, `COC(=O)CC1(C(=O)Nc2ccc(-c3ccccc3S(N)(=O)=O)cc2)CC(c2cccc(C(=N)N)c2)=NO1.O=C(O)C(F)(F)F` (racemic) registered an ID50 of 0.6 µM/h/kg. The molecule also had a pKi at Serine protease 1 [1] of 6.92.
Take `COC(=O)CC1(C(=O)Nc2ncc(-c3ccccc3S(N)(=O)=O)cn2)CC(c2cccc(C(=N)N)c2)=NO1.O=C(O)C(F)(F)F` (racemic): the ID50 in the experiment filed under Oryctolagus cuniculus was 0.4 µM/h/kg.
`COC(=O)CC1(C(=O)Nc2ccc(-c3ccccc3S(N)(=O)=O)cn2)CC(c2cccc(C(=N)N)c2)=NO1.O=C(O)C(F)(F)F` (racemic): in the experiment filed under Oryctolagus cuniculus, the ID50 turned out to be 0.3 µM/h/kg. In addition, the pKi on Coagulation factor X was 9.02; on Serine protease 1 [1] it was 7.60.
In the experiment filed under Oryctolagus cuniculus, `COC(=O)CC1(C(=O)Nc2ccc(-c3ccccc3S(N)(=O)=O)cc2)CC(c2cccc(C(=N)N)c2)=NO1.O=C(O)C(F)(F)F` (single isomer, unassigned; (+)) yielded an ID50 of 2 µM/h/kg. For the same molecule, the values for the pKi at Serine protease 1 [1] and at Prothrombin were 6.52 and < 4.68, respectively.
In the experiment listed under Oryctolagus cuniculus, `COC(=O)CC1(C(=O)Nc2ccc(-c3ccccc3S(N)(=O)=O)cn2)CC(c2cccc(C(=N)N)c2)=NO1.O=C(O)C(F)(F)F` (single isomer, unassigned; (+)) yielded an ID50 of 0.6 µM/h/kg. For the same molecule, the pKi is 8.15 on Coagulation factor X, 6.89 at Serine protease 1 [1] and 4.74 at Prothrombin.
In the case of `CC(=O)N[C@H](Cc1ccccc1)C(=O)N1CCC[C@@H]1C(=O)NC(CCCN=C(N)N)B(O)O` (single isomer, unassigned; (-)), the pKi at Serine protease 1 [2] is 7.26; on Coagulation factor X, 7.40.
Turning to `COC(=O)CC1(C(=O)Nc2ccc(-c3ccccc3S(N)(=O)=O)cc2)CC(c2cccc(C(=N)N)c2)=NO1.O=C(O)C(F)(F)F` (single isomer, unassigned; (-)), in the experiment listed under Oryctolagus cuniculus, the ID50 is 0.2 µM/h/kg. The pKi at Serine protease 1 [1] was 7.01; at Prothrombin it was 5.62.
Molecule `COC(=O)CC1(C(=O)Nc2ncc(-c3ccccc3S(N)(=O)=O)cn2)CC(c2cccc(C(=N)N)c2)=NO1.O=C(O)C(F)(F)F` (single isomer, unassigned; (-)) came in with an ID50 in the experiment listed under Oryctolagus cuniculus of 0.15 µM/h/kg. Also, the pKi at Coagulation factor X is 8.64; at Serine protease 1 [1], 6.77; at Prothrombin, 5.05.
With `COC(=O)CC1(C(=O)Nc2ccc(-c3ccccc3S(N)(=O)=O)cn2)CC(c2cccc(C(=N)N)c2)=NO1.O=C(O)C(F)(F)F` (single isomer, unassigned; (-)), in the experiment filed under Oryctolagus cuniculus, the ID50 is 0.26 µM/h/kg. Further, the pKi on Coagulation factor X is 9.08; at Serine protease 1 [1], 7.77; on Prothrombin it was 5.54.
Consider `COC(=O)CC1(C(=O)Nc2ccc(-c3ccccc3S(N)(=O)=O)cn2)CC(c2cccc(C(=N)N)c2)=NO1` (stereo in doubt; 30), for which the results for the pKi at Coagulation factor X and at Serine protease 1 [1] were 9.02 and 7.60, respectively.
In the case of `COC(=O)CC1(C(=O)Nc2ncc(-c3ccccc3S(N)(=O)=O)cn2)CC(c2cccc(C(=N)N)c2)=NO1` (stereo in doubt; 31), the pKi at Serine protease 1 [1] was 6.47; at Prothrombin it was 4.85.
Regarding `COC(=O)CC1(C(=O)Nc2ncc(-c3ccccc3S(N)(=O)=O)cn2)CC(c2cccc(C(=N)N)c2)=NO1.O=C(O)C(F)(F)F` (stereo in doubt; 34(+)), the ID50 in the experiment filed under Oryctolagus cuniculus was >1.5 µM/h/kg. Also, the pKi was 7.92 at Coagulation factor X, 6.15 at Serine protease 1 [1] and < 4.68 on Prothrombin.
